Drawing on PubChem BioAssay, this text covers viability, differential viability (reversal) and inhibition for 18 compounds.

Assay [1] can be described thus: reduced viability of SK-BR-3 breast cancer cells – cell-based, 24 h, human, pilot screen (AID 572;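 active means viability at or below 10% of carrier control in both of two separate runs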;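 further: compound exposure lasted between 18 and 24 h rather than exactly 24 h; 100% = carrier-treated control wells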). Particulars: SK-BR-3 viability, CellTiter-Glo luminescence, at 10 µM, stronger effect = lower value. (In general: Cellular ATP, detected with luciferase, serves as a proxy for viable cell number.)
A short description of assay [2]: HUVEC growth inhibition – cell-based, human, primary screen (AID 575;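 active means viability at or below 30% in both replicate assays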;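 further: 100% = median of untreated cell wells with 0.1% DMSO on each plate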). Particulars: HUVEC proliferation, CellTiter-Glo luminescence, 72 h; at 10 µM; stronger effect = lower value. A digest of the protocol: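 Test system – primary HUVEC, no more than 12 passages · Dosing – one dose, 10 µM final, 0.1% DMSO · Times – 72 h treatment at 37 °C · Measured by – ATP-based CellTiter-Glo luminescent read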

Assay [3] is described as follows: H69AR cell proliferation blockers – human, duplicate replicates, primary screen (AID 580).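 Further: 100% = mean luminescence of untreated wells and 0% = no signal.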 Particulars: H69AR lung tumor cells viability, ATP luminescence, 72 h; at 10 µM; stronger effect = lower value.
Assay [4] is described as follows: MRP1 drug-resistance reversers in H69AR cells – cell-based, doxorubicin co-treatment, pilot screen (AID 601;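 active means viability loss from added drug above about 55%, and viability with drug at most 40%, in both replicates, limit read from the data, passing the limit was not always enough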). Particulars: CellTiter-Glo, 72 h, at 10 µM; for differential viability (reversal): stronger effect = higher value.
Assay [5] can be described thus: yeast transport mutant growth inhibition pilot in 384-well plates, post-Golgi transport modulator project (AID 636; in the data active means inhibition above about 31%). Particulars: absorbance 615 nm, about 18 h, stronger effect = higher value.
Assay [6] in a line: growth suppression of yeast trafficking mutant, preliminary HTS, modulators of trafficking downstream of Golgi apparatus project, 1536-format plate, OD 615 nm (AID 637; in the data active means inhibition above about 30%). Particulars: yeast transport mutant growth, absorbance 615 nm, 18 h; stronger effect = higher value.
Where [7] appears, read: H69AR cells + 2 uM doxorubicin, measured here: viability with 2 uM doxorubicin, stronger effect = lower value.
Setting [8] is: H69AR cells, compound alone cytotoxicity.

The structures appear in SMILES notation. Active and inactive are the calls of the source.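 How the source made its calls, unless noted: active means viability at or under a set limit in both replicates, limit being median viability minus 3 SD (cut at about 48% in these data, passing the limit was not always enough); inconclusive means at or under the limit in just one replicate; inactive means at or above the limit in both replicates.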

Regarding `N/C(=N/O)c1nc(N2CCCCC2)nc(N2CCCCC2)n1`, the viability in assay [1] was 115% (inactive); in assay [2] it was 80.5% (inactive); in assay [3] it was 94.9% (inactive); in assay [4] (setting [7]), 95.1%; in assay [4] (setting [8]), 94.9%. Further, the differential viability (reversal) in assay [4] (H69AR cells + 2 uM doxorubicin) is -0.21% (inactive). Also, the inhibition in assay [5] was -0.65% (inactive); in assay [6], -0.98% (inactive).
Turning to `CC(C)CN(CC(C)C)c1nc(N)c(C#N)c(CC#N)c1C#N`, the viability was 106% (inactive) in assay [1]; 114% (inactive) in assay [2]; 86.7% (inactive) in assay [3]; 73.1% in assay [4] (setting [7]); 86.7% in assay [4] (setting [8]). The differential viability (reversal) in assay [4] (H69AR cells + 2 uM doxorubicin) was 13.6% (inactive). For the same compound, the inhibition in assay [5] was -5.6% (inactive); in assay [6], -1.27% (inactive).
`COc1ccc(CCNC(=O)CSCc2n[nH]c(=O)[nH]2)cc1OC`: the viability is 110% (inactive) in assay [1]; 89.3% (inactive) in assay [2]; 88.5% (inactive) in assay [3]; 88.6% in assay [4] (setting [7]); 88.5% in assay [4] (setting [8]). Also, in assay [4] (H69AR cells + 2 uM doxorubicin), the differential viability (reversal) is -0.08% (inactive). Also, the inhibition was -10.7% (inactive) in assay [5] and 0% (inactive) in assay [6].
Take `COc1ccccc1N1CCN(c2cc(N3CCCC3)nc(C)n2)CC1`: the viability was 75% (inactive) in assay [1]; 91.8% (inactive) in assay [2]; 87.8% (inactive) in assay [3]; 91.6% in assay [4] (setting [7]); 87.8% in assay [4] (setting [8]). In assay [4] (H69AR cells + 2 uM doxorubicin), the differential viability (reversal) was -3.8% (inactive). In addition, the inhibition in assay [5] is -2.6% (inactive); in assay [6], -2% (inactive).
In the case of `O=C(Nc1cccc(NC(=O)c2ccco2)c1)c1ccc2c(c1)OCO2`, the viability in assay [1] was 106% (inactive); in assay [2] it was 61% (inactive); in assay [3], 82.4% (inactive); in assay [4] (setting [7]) it was 86.8%; in assay [4] (setting [8]) it was 82.4%. The differential viability (reversal) in assay [4] (H69AR cells + 2 uM doxorubicin) was -4.39% (inactive). Also, the inhibition was -1.18% (inactive) in assay [5] and 21.2% (inactive) in assay [6].
With `CCCC(=O)Nc1cnc(NC(=O)c2cccc(F)c2)cc1C`, the viability in assay [1] is 86% (inactive); in assay [2], 90.3% (inactive); in assay [3] it was 88.7% (inactive); in assay [4] (setting [7]), 82.6%; in assay [4] (setting [8]) it was 88.7%. Further, the differential viability (reversal) in assay [4] (H69AR cells + 2 uM doxorubicin) was 6.15% (inactive). Also, the inhibition in assay [5] is 2.47% (inactive); in assay [6], 2.95% (inactive).
As to `CCn1cc(C(=O)O)c(=O)c2cc(F)c(N3CCNCC3)cc21`, the viability is 105% (inactive) in assay [1]; 91.1% (inactive) in assay [2]; 92.1% (inactive) in assay [3]; 88.9% in assay [4] (setting [7]); 92.1% in assay [4] (setting [8]). Moreover, the differential viability (reversal) in assay [4] (H69AR cells + 2 uM doxorubicin) was 3.17% (inactive). Also, the figures for the inhibition in assay [5] and in assay [6] were -3.77% (inactive) and 7.83% (inactive), respectively.
Take `CCOC(=O)Cc1nnc(Nc2cccc(O)c2)c2ccccc12`: the viability is 98% (inactive) in assay [1]; 95.4% (inactive) in assay [2]; 106% (inactive) in assay [3]; 85.8% in assay [4] (setting [7]); 106% in assay [4] (setting [8]). Moreover, the differential viability (reversal) in assay [4] (H69AR cells + 2 uM doxorubicin) is 20.6% (inactive). For the same compound, the inhibition is -3.65% (inactive) in assay [5] and 0% (inactive) in assay [6].
With `COc1nc(C)ccc1-c1noc(-c2ccncc2)n1`, the viability is 101% (inactive) in assay [1]; 86.5% (inactive) in assay [2]; 95.1% (inactive) in assay [3]; 83.6% in assay [4] (setting [7]); 95.1% in assay [4] (setting [8]). For the same compound, the differential viability (reversal) in assay [4] (H69AR cells + 2 uM doxorubicin) is 11.4% (inactive). Also, the inhibition is -8.22% (inactive) in assay [5] and 1.45% (inactive) in assay [6].
For `Cc1cccc(N2CCN(C(=O)C3CCCN(S(=O)(=O)c4c(C)noc4C)C3)CC2)c1C` (centres undefined), the viability is 78% (inactive) in assay [1]; 53.1% (inactive) in assay [2]; 81.9% (inactive) in assay [3]; 79.7% in assay [4] (setting [7]); 81.9% in assay [4] (setting [8]). Besides, the differential viability (reversal) in assay [4] (H69AR cells + 2 uM doxorubicin) is 2.14% (inactive). Moreover, the inhibition in assay [5] was -3.21% (inactive); in assay [6] it was 0.83% (inactive).
Turning to `C=CCOC(=O)C1=C(C)NC(=O)NC1c1cn(-c2ccccc2)nc1-c1cccs1` (centres undefined), the viability in assay [1] is 119% (inactive); in assay [2] it was 81.9% (inactive); in assay [3], 91% (inactive); in assay [4] (setting [7]) it was 94.7%; in assay [4] (setting [8]) it was 91%. In assay [4] (H69AR cells + 2 uM doxorubicin), the differential viability (reversal) is -3.71% (inactive). Moreover, the inhibition in assay [5] was -6.49% (inactive); in assay [6], 1.09% (inactive).
Turning to `C=CCOC(=O)CC(NC(=O)c1ccccc1)c1ccccc1` (centres undefined), the viability is 110% (inactive) in assay [1]; 108% (inactive) in assay [2]; 105% (inactive) in assay [3]; 85.3% in assay [4] (setting [7]); 105% in assay [4] (setting [8]). In assay [4] (H69AR cells + 2 uM doxorubicin), the differential viability (reversal) was 19.7% (inactive). Also, the inhibition was -3.73% (inactive) in assay [5] and -5.45% (inactive) in assay [6].
As to `Cc1c(CNCc2cccs2)c(C(=O)O)c(C)n1Cc1ccccc1`, the viability in assay [1] was 91% (inactive); in assay [2], 109% (inactive); in assay [3], 99.8% (inactive); in assay [4] (setting [7]) it was 94.2%; in assay [4] (setting [8]), 99.8%. Besides, the differential viability (reversal) in assay [4] (H69AR cells + 2 uM doxorubicin) was 5.63% (inactive). The inhibition was -3.97% (inactive) in assay [5] and 0.18% (inactive) in assay [6].
For `Cc1cc(NC(=O)CCCC(=O)Nc2ccc(F)cc2)no1`, the viability was 101% (inactive) in assay [1]; 96.8% (inactive) in assay [2]; 97% (inactive) in assay [3]; 97.5% in assay [4] (setting [7]); 97% in assay [4] (setting [8]). Besides, in assay [4] (H69AR cells + 2 uM doxorubicin), the differential viability (reversal) was -0.445% (inactive). The inhibition in assay [5] was -1.56% (inactive); in assay [6] it was -1.48% (inactive).
On to `Cc1cc(NS(=O)(=O)c2ccc(NC(=O)Nc3ccc4c(c3)OCO4)cc2)no1`, for which the viability is 80% (inactive) in assay [1]; 101% (inactive) in assay [2]; 92.6% (inactive) in assay [3]; 93.2% in assay [4] (setting [7]); 92.6% in assay [4] (setting [8]). In assay [4] (H69AR cells + 2 uM doxorubicin), the differential viability (reversal) is -0.555% (inactive). The inhibition in assay [5] was -6.49% (inactive); in assay [6], 0.55% (inactive).
On to `CC(C)C[C@H](NC(=O)Nc1cccc(C(F)(F)F)c1)C(=O)O`, for which the viability is 115% (inactive) in assay [1]; 98.1% (inactive) in assay [2]; 106% (inactive) in assay [3]; 91.8% in assay [4] (setting [7]); 106% in assay [4] (setting [8]). The differential viability (reversal) in assay [4] (H69AR cells + 2 uM doxorubicin) was 14.6% (inactive). The results for the inhibition in assay [5] and in assay [6] were -4.25% (inactive) and -0.81% (inactive), respectively.
For `c1ccc(-c2oc3ncnc(NCCN4CCOCC4)c3c2-c2ccccc2)cc1`, the viability in assay [1] is 90% (inactive); in assay [2] it was 58.8% (inactive); in assay [3], 73.3% (inactive); in assay [4] (setting [7]), 32.9%; in assay [4] (setting [8]), 73.3%. Besides, the differential viability (reversal) in assay [4] (H69AR cells + 2 uM doxorubicin) is 40.4% (inactive). The inhibition is -0.52% (inactive) in assay [5] and -4.1% (inactive) in assay [6].
Take `Cc1nc2cc(C(=O)O)ccc2n1-c1ccc(F)cc1F`: the viability was 120% (inactive) in assay [1]; 94.3% (inactive) in assay [2]; 101% (inactive) in assay [3]; 93.7% in assay [4] (setting [7]); 101% in assay [4] (setting [8]). Also, the differential viability (reversal) in assay [4] (H69AR cells + 2 uM doxorubicin) is 7.17% (inactive). The figures for the inhibition in assay [5] and in assay [6] were -4.42% (inactive) and 2.62% (inactive), respectively.

The term viability denotes a read-out of living cells in per cent, often relative to untreated cells. One may read the inhibition as the relative decrease from the control value, in per cent.
